Where a SMILES comes first, the peptide text is derived from it. [ ]: non-standard residue; d: D form. Aib = CC(C)(N)C(=O)O

EC50 and Tm data for 15 compounds are collected here from ChEMBL document CHEMBL1142469, “Identification of minimal sequence for HIV-1 fusion inhibitors” (Bioorg Med Chem, 2008).

The subject of experiment [1] is Human immunodeficiency virus 1. Nature of the experiment: Antiviral activity against HIV1 in human HeLa-CD4-LTR-beta-gal (MAGI) cells assessed as inhibition of viral replication after 48 hrs by multinuclear activation of galactosidase indicator assay. The conditions noted are these: Human immunodeficiency virus 1, HeLa.
For experiment [2], the system named is Human immunodeficiency virus 1. The experiment in a line: Binding affinity to HIV1 heptad repeat 1 peptide N36 assessed as melting temperature of drug-HR1 peptide complex. An outline of the steps: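 HR2 peptide and N36 (HR1) peptide mixed, each at 10 μM final in PBS pH 7.4, incubated 37 °C for 30 min, then followed by CD through thermal unfolding; Tm taken as the midpoint of the unfolding transition.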

As usually defined, the EC50 is the concentration giving half of the maximal effect. On to `CC[C@H](C)[C@H](NC(=O)[C@H](CCCCN)NC(=O)[C@H](CCCCN)NC(=O)[C@H](CC(=O)O)NC(=O)[C@H](Cc1c[nH]c2ccccc12)NC(=O)[C@H](CCC(=O)O)NC(=O)[C@H](CCC(=O)O)NC(=O)[C@@H](N)Cc1c[nH]c2ccccc12)C(=O)N[C@@H](CCC(=O)O)C(=O)N[C@@H](CCC(=O)O)C(=O)N[C@@H](Cc1ccc(O)cc1)C(=O)N[C@H](C(=O)N[C@@H](CCCCN)C(=O)N[C@@H](CCCCN)C(=O)N[C@H](C(=O)N[C@@H](CCC(=O)O)C(=O)N[C@@H](CCC(=O)O)C(=O)N[C@@H](CC(C)C)C(=O)N[C@H](C(=O)N[C@@H](CCCCN)C(=O)N[C@@H](CCCCN)C(=O)N[C@@H](CO)C(=O)NC(C)(C)C(=O)N[C@@H](CCC(=O)O)C(=O)N[C@@H](CCC(N)=O)C(=O)N[C@@H](CCC(N)=O)C(=O)NC(C)(C)C(=O)N[C@@H](CCCCN)C(=O)N[C@@H](CC(N)=O)C(=O)O)[C@@H](C)CC)[C@@H](C)CC)[C@@H](C)O` (H-WEEWDKKIEEYTKKIEELIKKS[Aib]EQQ[Aib]KN-OH), for which the EC50 in experiment [1] is 7.1 nM.
As to `CC[C@H](C)[C@H](NC(=O)[C@H](CCCCN)NC(=O)[C@H](CCCCN)NC(=O)[C@H](CC(=O)O)NC(=O)[C@H](Cc1c[nH]c2ccccc12)NC(=O)[C@H](CCC(=O)O)NC(=O)[C@H](CCC(=O)O)NC(=O)[C@@H](N)Cc1c[nH]c2ccccc12)C(=O)N[C@@H](CCC(=O)O)C(=O)N[C@@H](CCC(=O)O)C(=O)N[C@@H](Cc1ccc(O)cc1)C(=O)N[C@H](C(=O)N[C@@H](CCCCN)C(=O)N[C@@H](CCCCN)C(=O)N[C@H](C(=O)N[C@@H](CCC(=O)O)C(=O)N[C@@H](CCC(=O)O)C(=O)N[C@@H](CC(C)C)C(=O)N[C@H](C(=O)N[C@@H](CCCCN)C(=O)N[C@@H](CCCCN)C(=O)N[C@@H](CO)C(=O)NC(C)(C)C(=O)NCC(=O)N[C@@H](CCC(N)=O)C(=O)N[C@@H](CCC(N)=O)C(=O)NC(C)(C)C(=O)NCC(=O)N[C@@H](CC(N)=O)C(=O)O)[C@@H](C)CC)[C@@H](C)CC)[C@@H](C)O` (H-WEEWDKKIEEYTKKIEELIKKS[Aib]GQQ[Aib]GN-OH), in experiment [1], the EC50 stood at 31.3 nM.
Regarding `CC[C@H](C)[C@H](NC(=O)[C@H](CCCCN)NC(=O)[C@H](CCCCN)NC(=O)[C@H](CC(=O)O)NC(=O)[C@H](Cc1c[nH]c2ccccc12)NC(=O)[C@H](CCC(=O)O)NC(=O)[C@H](CCC(=O)O)NC(=O)[C@@H](N)Cc1c[nH]c2ccccc12)C(=O)N[C@@H](CCC(=O)O)C(=O)N[C@@H](CCC(=O)O)C(=O)N[C@@H](Cc1ccc(O)cc1)C(=O)N[C@H](C(=O)N[C@@H](CCCCN)C(=O)N[C@@H](CCCCN)C(=O)N[C@H](C(=O)NC(C)(C)C(=O)N[C@@H](CCC(=O)O)C(=O)N[C@@H](CC(C)C)C(=O)N[C@H](C(=O)NC(C)(C)C(=O)N[C@@H](CCCCN)C(=O)N[C@@H](CO)C(=O)N[C@@H](CCC(=O)O)C(=O)N[C@@H](CCC(=O)O)C(=O)N[C@@H](CCC(N)=O)C(=O)N[C@@H](CCC(N)=O)C(=O)N[C@@H](CCCCN)C(=O)N[C@@H](CCCCN)C(=O)N[C@@H](CC(N)=O)C(=O)O)[C@@H](C)CC)[C@@H](C)CC)[C@@H](C)O` (H-WEEWDKKIEEYTKKI[Aib]ELI[Aib]KSEEQQKKN-OH), the EC50 in experiment [1] was 0.87 nM.
Take `CC[C@H](C)[C@H](NC(=O)[C@H](CCCCN)NC(=O)[C@H](CCCCN)NC(=O)[C@H](CC(=O)O)NC(=O)[C@H](Cc1c[nH]c2ccccc12)NC(=O)[C@H](CCC(=O)O)NC(=O)[C@H](CCC(=O)O)NC(=O)[C@@H](N)Cc1c[nH]c2ccccc12)C(=O)N[C@@H](CCC(=O)O)C(=O)N[C@@H](CCC(=O)O)C(=O)N[C@@H](Cc1ccc(O)cc1)C(=O)N[C@H](C(=O)N[C@@H](CCCCN)C(=O)N[C@@H](CCCCN)C(=O)N[C@H](C(=O)NC(C)(C)C(=O)NCC(=O)N[C@@H](CC(C)C)C(=O)N[C@H](C(=O)NC(C)(C)C(=O)NCC(=O)N[C@@H](CO)C(=O)N[C@@H](CCC(=O)O)C(=O)N[C@@H](CCC(=O)O)C(=O)N[C@@H](CCC(N)=O)C(=O)N[C@@H](CCC(N)=O)C(=O)N[C@@H](CCCCN)C(=O)N[C@@H](CCCCN)C(=O)N[C@@H](CC(N)=O)C(=O)O)[C@@H](C)CC)[C@@H](C)CC)[C@@H](C)O` (H-WEEWDKKIEEYTKKI[Aib]GLI[Aib]GSEEQQKKN-OH): in experiment [1], the half-maximal effective concentration (EC50) turned out to be 25.6 nM.
As for `CC[C@H](C)[C@H](NC(=O)[C@H](CC(C)C)NC(=O)[C@H](CCC(=O)O)NC(=O)[C@H](CCC(=O)O)NC(=O)[C@@H](NC(=O)[C@H](CCCCN)NC(=O)C(C)(C)NC(=O)[C@@H](NC(=O)[C@H](Cc1ccc(O)cc1)NC(=O)[C@H](CCC(=O)O)NC(=O)C(C)(C)NC(=O)[C@@H](NC(=O)[C@H](CCCCN)NC(=O)[C@H](CCCCN)NC(=O)[C@H](CC(=O)O)NC(=O)[C@H](Cc1c[nH]c2ccccc12)NC(=O)[C@H](CCC(=O)O)NC(=O)[C@H](CCC(=O)O)NC(=O)[C@@H](N)Cc1c[nH]c2ccccc12)[C@@H](C)CC)[C@@H](C)O)[C@@H](C)CC)C(=O)N[C@@H](CCCCN)C(=O)N[C@@H](CCCCN)C(=O)N[C@@H](CO)C(=O)N[C@@H](CCC(=O)O)C(=O)N[C@@H](CCC(=O)O)C(=O)N[C@@H](CCC(N)=O)C(=O)N[C@@H](CCC(N)=O)C(=O)N[C@@H](CCCCN)C(=O)N[C@@H](CCCCN)C(=O)N[C@@H](CC(N)=O)C(=O)O` (H-WEEWDKKI[Aib]EYT[Aib]KIEELIKKSEEQQKKN-OH), the 50% effective concentration (EC50) in experiment [1] came to 2.15 nM.
Still for that read-out and setting: with `CC[C@H](C)[C@H](NC(=O)CNC(=O)C(C)(C)NC(=O)[C@@H](NC(=O)[C@H](Cc1ccc(O)cc1)NC(=O)CNC(=O)C(C)(C)NC(=O)[C@@H](NC(=O)[C@H](CCCCN)NC(=O)[C@H](CCCCN)NC(=O)[C@H](CC(=O)O)NC(=O)[C@H](Cc1c[nH]c2ccccc12)NC(=O)[C@H](CCC(=O)O)NC(=O)[C@H](CCC(=O)O)NC(=O)[C@@H](N)Cc1c[nH]c2ccccc12)[C@@H](C)CC)[C@@H](C)O)C(=O)N[C@@H](CCC(=O)O)C(=O)N[C@@H](CCC(=O)O)C(=O)N[C@@H](CC(C)C)C(=O)N[C@H](C(=O)N[C@@H](CCCCN)C(=O)N[C@@H](CCCCN)C(=O)N[C@@H](CO)C(=O)N[C@@H](CCC(=O)O)C(=O)N[C@@H](CCC(=O)O)C(=O)N[C@@H](CCC(N)=O)C(=O)N[C@@H](CCC(N)=O)C(=O)N[C@@H](CCCCN)C(=O)N[C@@H](CCCCN)C(=O)N[C@@H](CC(N)=O)C(=O)O)[C@@H](C)CC` (H-WEEWDKKI[Aib]GYT[Aib]GIEELIKKSEEQQKKN-OH) the figure was 270 nM; with `CC[C@H](C)[C@H](NC(=O)[C@H](CC(C)C)NC(=O)[C@H](CCC(=O)O)NC(=O)[C@H](CCC(=O)O)NC(=O)[C@@H](NC(=O)[C@H](CCCCN)NC(=O)[C@H](CCCCN)NC(=O)[C@@H](NC(=O)[C@H](Cc1ccc(O)cc1)NC(=O)[C@H](CCC(=O)O)NC(=O)[C@H](CCC(=O)O)NC(=O)[C@@H](NC(=O)[C@H](CCCCN)NC(=O)C(C)(C)NC(=O)[C@H](CC(=O)O)NC(=O)[C@H](Cc1c[nH]c2ccccc12)NC(=O)[C@H](CCC(=O)O)NC(=O)C(C)(C)NC(=O)[C@@H](N)Cc1c[nH]c2ccccc12)[C@@H](C)CC)[C@@H](C)O)[C@@H](C)CC)C(=O)N[C@@H](CCCCN)C(=O)N[C@@H](CCCCN)C(=O)N[C@@H](CO)C(=O)N[C@@H](CCC(=O)O)C(=O)N[C@@H](CCC(=O)O)C(=O)N[C@@H](CCC(N)=O)C(=O)N[C@@H](CCC(N)=O)C(=O)N[C@@H](CCCCN)C(=O)N[C@@H](CCCCN)C(=O)N[C@@H](CC(N)=O)C(=O)O` (H-W[Aib]EWD[Aib]KIEEYTKKIEELIKKSEEQQKKN-OH), 0.54 nM.
`CC[C@H](C)[C@H](NC(=O)CNC(=O)C(C)(C)NC(=O)[C@H](CC(=O)O)NC(=O)[C@H](Cc1c[nH]c2ccccc12)NC(=O)CNC(=O)C(C)(C)NC(=O)[C@@H](N)Cc1c[nH]c2ccccc12)C(=O)N[C@@H](CCC(=O)O)C(=O)N[C@@H](CCC(=O)O)C(=O)N[C@@H](Cc1ccc(O)cc1)C(=O)N[C@H](C(=O)N[C@@H](CCCCN)C(=O)N[C@@H](CCCCN)C(=O)N[C@H](C(=O)N[C@@H](CCC(=O)O)C(=O)N[C@@H](CCC(=O)O)C(=O)N[C@@H](CC(C)C)C(=O)N[C@H](C(=O)N[C@@H](CCCCN)C(=O)N[C@@H](CCCCN)C(=O)N[C@@H](CO)C(=O)N[C@@H](CCC(=O)O)C(=O)N[C@@H](CCC(=O)O)C(=O)N[C@@H](CCC(N)=O)C(=O)N[C@@H](CCC(N)=O)C(=O)N[C@@H](CCCCN)C(=O)N[C@@H](CCCCN)C(=O)N[C@@H](CC(N)=O)C(=O)O)[C@@H](C)CC)[C@@H](C)CC)[C@@H](C)O` (H-W[Aib]GWD[Aib]GIEEYTKKIEELIKKSEEQQKKN-OH): in experiment [1], the EC50 was determined as 37.5 nM.
As for H-WEEWDKKIEEYTKKIEELIKKS-OH, the EC50 in experiment [1] is 60 nM. In addition, in experiment [2], the Tm worked out at 63.5 °C.
For H-WEEWDKKIEEYTKKIEELIKKSEEQQKKN-OH, in experiment [1], the EC50 stood at 0.46 nM. The Tm in experiment [2] is 65 °C.
“H-WEEWDKKIEEYTKKIEELIKKSEEQQKKNEEELKK-OH”: the half-maximal effective concentration (EC50) in experiment [1] worked out at 0.39 nM. For the same compound, in experiment [2], the Tm amounted to 71.5 °C.
With H-WMEWDREINNYTSLIHSLIEES-OH, in experiment [1], the concentration giving a half-maximal response (EC50) was greater than 1000 nM. The Tm in experiment [2] stood at 38.5 °C.
Take H-WMEWDREINNYTSLIHSLIEESQNQQEKN-OH: the concentration for a half-maximal effect (EC50) in experiment [1] is 46 nM. Moreover, in experiment [2], the Tm worked out at 48.5 °C.
For the compound “H-YTSLIEELIKKSEEQQKKNEEELKKLEEWAKKWNWF-OH”, the half-maximal effective concentration (EC50) in experiment [1] is 1.8 nM.
For the compound enfuvirtide, the EC50 in experiment [1] was 15 nM.
